# Screening results deposited in PubChem by several laboratories.
# H9c2 protect: protects H9c2 cardiomyocytes from peroxide injury; protection from H2O2 cell death, % at 20 µM; 0.63% of 360,000 active; H2O2 injury protection, ATPLite, 2 h;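 active = compounds giving at least 50% protection of heart cells from peroxide-induced death in the single-dose screen, raw or plate-pattern-corrected value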;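 also: 0% = DMSO wells with peroxide and 100% = DMSO wells without peroxide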
# UPR XBP1 act: adaptive UPR (XBP1) activation; CHO-XBP1 luciferase reporter, IRE1-XBP1 UPR activation, luminescence; percent of tunicamycin response, DMSO as zero; activation, % at 20 µM; 0.33% of 330,000 active;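 active = versus positive control, 20 µM dose yields 30% or more activation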;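 also: 100% = tunicamycin at 10 µg/mL and 0% = DMSO only wells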
#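 Assay system: CHO-XBP1 luciferase reporter cells; Schedule: 6 h treatment, 37 °C; Detection: glow luminescence from Steady-Glo reagent; Benchmarks: high control tunicamycin 10 µg/mL final, low control DMSO vehicle only.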
# iPSC survival up: hiPSC single-cell survival enhancement; ATPlite luminescence; 100% = ROCK inhibitor wells, 0% = DMSO; survival enhancement, % at 20 µM; 0.044% of 360,000 active; AID 602274; in the data active = survival enhancement above about 18%;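 also: cells exposed to compounds for 16 hours before the ATP read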
# CHOP inh: blocks CHOP induction under ER stress | CHO-K1 CHOP-promoter luciferase, tunicamycin-induced, 15-18 h | inhibition, % at 10 µM | 3.8% of 220,000 active;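 active = compounds that reduced the stress-induced luciferase reporter signal by more than about 70% of percent inhibition, limit read from the data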;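 also: 0% = tunicamycin plus vehicle and 100% = wells without tunicamycin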
# CHOP UPR activ: apoptotic UPR (CHOP) activation; activation, % at 10 µM; CHO-CHOP luciferase reporter, luminescence; percent of tunicamycin response over DMSO baseline; 0.34% of 330,000 active;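 active = at 10 µM dose, activation of 40% or more, normalized to positive control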;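 also: 100% = tunicamycin at 10 µg/mL and 0% = DMSO alone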
#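 System: CHO CHOP reporter cells. Amount: 500 cells per well. Buffer or medium: F12 medium, 10% FBS. Compound dosing: one dose, 10 µM in 0.5% DMSO. Incubation: 6 h compound exposure at 37 °C after overnight seeding. Technique: Steady-Glo luciferase luminescence. Benchmarks: tunicamycin and DMSO controls.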
# Active calls of the source: *; . = not tested or not shown. The sample as a whole holds a higher share of hits than the screen did.
SMILES,H9c2 protect,UPR XBP1 act,iPSC survival up,CHOP inh,CHOP UPR activ
CCCNC(=O)C1(C)CCCN(C(=O)COc2ccc(C(C)(C)C)cc2)C1 (stereo not given),-8,.,-1,.,.
C[C@H]1CN([C@@H](C)CO)C(=O)CCCn2nncc2CO[C@H]1CN(C)C(=O)NC1CCCCC1,11,.,-1,.,.
CCc1nc2ccc(C(=O)NCCN3CCNC3=O)cn2c1N(CCC(C)C)CCN(C)C,0,.,-1,.,.
COc1cc(/C=C2\SC(c3ccc(C)cc3)=NC2=O)ccc1O,-6,-3,-2,86*,-6
FC(F)(F)c1ccc(C2Nc3cccc4cccc(c34)N2)cc1,-3,2,-1,87*,0
CCOC(=O)Cc1c(C)nc2c(-c3ccc(Cl)cc3)c[nH]n2c1=O,52*,-2,1,13,-4
NC(=O)c1ccc(Nc2nnc(-c3ccc(O)cc3)c3ccccc23)cc1,59*,1,0,2,0
Cc1cc2nc(-c3ccccc3)c(CC(C)(C)C)n2c(C)c1Br,-6,.,2,.,.
Cc1ccc(OC(=O)N(C)C[C@H]2OCc3cn(nn3)CCCC(=O)N([C@H](C)CO)C[C@@H]2C)cc1,1,.,1,.,.
Clc1ccsc1-c1ccc2ccccc2n1,-12,1,5,90*,8
O=C(/C=C/c1ccccc1)N1CCC[C@H]1CO,-1,0,0,8,4
O=C(NC1=NCCS1)C1COc2ccccc2O1 (stereo not given),-15,-7,-4,76*,-11
CCn1c(N2CCN(C(c3ccccc3)c3ccccc3)CC2)nc2c1c(=O)[nH]c(=O)n2C,34,.,0,.,.
C=CCSc1nc2ccccc2n1C(=O)/C=C/c1ccc(OC)c(OC)c1,19,.,-3,109*,.
COc1cccc(-c2nn(-c3ccccc3)cc2C(=O)Nc2nccs2)c1,63*,3,-4,59,6
COc1ccc(C(=O)N/N=C/c2cc(Br)ccc2O)cc1OC,60*,0,0,63,-2
Cc1ccc(-c2nc(SC(C)C(=O)NC3CC3)n[nH]2)cc1 (stereo not given),7,.,-1,.,.
O=C(CSc1nnc(COc2ccccc2Cl)o1)NC(=O)NC1CCCC1,-4,0,0,79*,2
CCC(C)NC(=O)c1cccc(OCc2c(C)noc2C)c1 (stereo not given),-1,-1,0,1,-1
S=C(NNc1ccnc2cc(Cl)ccc12)Nc1ccc(Cl)cc1Cl,-21,9,0,96*,7
Cc1ccc(S(=O)(=O)N2CCOc3ccccc32)c(C)c1NS(C)(=O)=O,2,0,0,.,-2
CN(C)c1ccc(C(C(=O)NCc2ccccc2)N(Cc2cccnc2)C(=O)c2snc(C(N)=O)c2N)cc1 (stereo not given),61*,5,0,.,0
CCCCCCOc1ccc(N2C(=O)CC(S/C(N)=N/N=C(\C)c3cccs3)C2=O)cc1 (stereo not given),-9,0,0,88*,-1
CSc1ccccc1NC(=O)COc1ccc(Cl)cc1,-8,2,3,77*,9
c1ccc(CCNc2ncnc3c2nnn3Cc2ccccc2)cc1,-1,1,0,89*,0
SMILES,H9c2 protect,UPR XBP1 act,iPSC survival up,CHOP inh,CHOP UPR activ
C=CCn1c(=NC(=O)c2ccco2)sc2cc(C(=O)OC)ccc21,-4,3,0,80*,3
CC1(C)Cc2c(sc3c2c(=N)n(Cc2ccco2)c(=O)n3Cc2ccccc2)CO1,-10,2,-2,70*,-4
O=C(CSc1nc2ccccc2c(=O)n1Cc1ccc(F)cc1)NCc1cccs1,-2,-1,-3,82*,-1
Cn1c(CNC(=O)c2ccc(Cl)cc2)nnc1SCC(=O)Nc1sc2c(c1C#N)CCCC2,-3,0,-1,91*,1
CCOC(=O)N1CCN(S(=O)(=O)c2ccc(C(=O)Nc3nnc(C4CC4)o3)cc2)CC1,9,-1,-1,13,0
CCCS(=O)(=O)NC(=O)C1(C)CCN(C(=O)c2ccnc(Cl)c2)C1 (stereo not given),2,.,3,.,.
O=C(NCc1ccccc1F)C1CC(=O)N(Cc2ccco2)C1 (stereo not given),0,.,9,.,.
O=C(CSc1nnc(COc2ccc(Cl)cc2)o1)OC1CCCCC1,-7,-1,2,74*,-1
CC1(c2nnnn2-c2ccc3c(c2)OCCO3)CCC(=O)N1Cc1ccc(F)cc1 (stereo not given),.,.,1,.,.
O=C(CNC(=O)c1ccccc1)N/N=C/c1cc(Br)ccc1O,59*,-1,1,66,2
CCc1nnc(NC(=O)CSc2nc3c(c(=O)n2C)SC(C)C3)s1 (stereo not given),-4,1,0,23,0
CCc1c(O)c(/C(C)=N\O)c(=O)n(-c2ccccc2)c1-c1ccccc1,11,-1,0,5,2
CS(=O)(=O)c1ccc(Cl)c(NC(=O)c2cc(S(=O)(=O)N3CCOCC3)ccc2N2CCCC2)c1,6,1,0,.,3
COc1cc(OC)c(NC(=O)c2ccco2)cc1Cl,2,0,-3,72*,0
Cc1cc(C)cc(NC(=O)Nc2ccc(-n3ccc(C(F)(F)F)n3)cc2)c1,-14,-1,0,83*,3
Nc1nc(Nc2ccccc2)nc(NCc2ccco2)c1[N+](=O)[O-],-14,4,0,86*,2
Cc1[nH]c(C)c2c(=O)n(Cc3ccc(Cl)cc3)ncc12,-1,8,-1,20,-1
O=c1c2cc([N+](=O)[O-])ccc2nc(CN2CCN(c3ccccn3)CC2)n1-c1ccccc1F,-3,-3,0,28,-1
Cc1cc2cc(C(c3nnnn3CC3CCCO3)N3CCCc4ccccc43)c(=O)[nH]c2cc1C (stereo not given),1,.,0,41,.
Cc1ccc2oc(=O)c3cc(C(=O)N4CCN(C(=O)c5ccco5)CC4)sc3c2c1,.,-1,.,20,1
COc1cccc(-c2cnc(C(O)c3ccc(CN4CCCC4)cc3)[nH]2)c1 (stereo not given),3,.,-2,.,.
COc1nc(N/N=C/c2cc3c(cc2Br)OCO3)nc(N2CCOCC2)n1,54*,0,3,-10,3
Cc1nn(C(C)C(=O)NCCc2cccs2)c(=O)c2nn(-c3ccccc3)c(C)c12 (stereo not given),-6,-2,0,.,-1
COc1ccc(N2C(=O)CC(c3ccc(OC(C)C)cc3)C2=O)cc1 (stereo not given),-16,-3,2,73*,-1
CC1(C(=O)NCc2cccnc2)Cc2c(-c3cccc(C(F)(F)F)c3)ccnc2O1 (stereo not given),-3,.,1,.,.
O=S(Cc1ccc(Br)cc1)Cc1nnc(SCc2c(F)cccc2Cl)n1-c1ccccc1 (stereo not given),-2,-2,0,74*,4
C=C1C(=O)[C@@]23[C@H](O)C[C@@H]4C(C)(C)CC[C@H](O)[C@@]4(C)[C@@H]2CC[C@@H]1[C@H]3O,-20,-8,-6,98*,5
